Test results published in ChEMBL document CHEMBL3351822, “Spongiapyridine and related spongians isolated from an Indonesian Spongia sp” (J Nat Prod, 2014).
The source made the active and inactive calls. The rule behind the calls is not given here.

Key:
[1] = target: Nuclear factor NF-kappa-B complex (Homo sapiens) (UniProt Q00653+P19838+Q04206); test: Inhibition of TNF-alpha-induced NF-kappaB activity in HEK293 cells after 6 hrs by luciferase reporter gene assay; type: cell-based
[2] = target: Beta-secretase 1 (Homo sapiens) (UniProt P56817); test: Inhibition of BACE1 (unknown origin) assessed as proteolytic cleavage of amyloid precursor protein after 16 hrs at < 100 uM by chemiluminescence assay
[3] = target: NAD(P)H dehydrogenase [quinone] 1 (Mus musculus) (UniProt Q64669); test: Induction of quinone reductase 1 in mouse Hepa-1c1c7 cells after 48 hrs by MTT assay; type: cell-based
Procedure, shortened: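 QR1 induction measured in cultured murine Hepa 1c1c7 hepatoma cells. Potency is expressed as the CD value, the test-compound concentration needed to double QR1 enzymatic activity.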

Aromatase [4] = target: T1, Aromatase (Homo sapiens, UniProt P11511); test: Inhibition of aromatase (unknown origin) using dibenzylfluorescein substrate after 24 hrs by fluorescence assay
T1 sequence (P11511 whole entry): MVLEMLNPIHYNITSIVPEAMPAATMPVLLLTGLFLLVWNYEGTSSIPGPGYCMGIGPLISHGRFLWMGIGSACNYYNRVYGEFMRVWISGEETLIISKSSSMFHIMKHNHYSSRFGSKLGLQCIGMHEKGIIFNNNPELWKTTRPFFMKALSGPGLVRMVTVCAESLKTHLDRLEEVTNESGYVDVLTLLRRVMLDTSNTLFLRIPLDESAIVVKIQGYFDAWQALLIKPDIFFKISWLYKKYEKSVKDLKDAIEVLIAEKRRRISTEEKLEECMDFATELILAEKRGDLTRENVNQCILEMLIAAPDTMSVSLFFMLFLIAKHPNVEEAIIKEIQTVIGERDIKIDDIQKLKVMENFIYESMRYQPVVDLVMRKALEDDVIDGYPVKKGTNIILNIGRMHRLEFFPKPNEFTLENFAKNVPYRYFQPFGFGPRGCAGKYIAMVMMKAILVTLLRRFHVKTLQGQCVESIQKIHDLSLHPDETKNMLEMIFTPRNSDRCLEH

[5] = target: T2, Nitric oxide synthase, inducible (Mus musculus) (UniProt P29477); test: Inhibition of LPS-induced iNOS activity in mouse RAW264.7 cells after 24 hrs; type: cell-based
T2 sequence (whole entry): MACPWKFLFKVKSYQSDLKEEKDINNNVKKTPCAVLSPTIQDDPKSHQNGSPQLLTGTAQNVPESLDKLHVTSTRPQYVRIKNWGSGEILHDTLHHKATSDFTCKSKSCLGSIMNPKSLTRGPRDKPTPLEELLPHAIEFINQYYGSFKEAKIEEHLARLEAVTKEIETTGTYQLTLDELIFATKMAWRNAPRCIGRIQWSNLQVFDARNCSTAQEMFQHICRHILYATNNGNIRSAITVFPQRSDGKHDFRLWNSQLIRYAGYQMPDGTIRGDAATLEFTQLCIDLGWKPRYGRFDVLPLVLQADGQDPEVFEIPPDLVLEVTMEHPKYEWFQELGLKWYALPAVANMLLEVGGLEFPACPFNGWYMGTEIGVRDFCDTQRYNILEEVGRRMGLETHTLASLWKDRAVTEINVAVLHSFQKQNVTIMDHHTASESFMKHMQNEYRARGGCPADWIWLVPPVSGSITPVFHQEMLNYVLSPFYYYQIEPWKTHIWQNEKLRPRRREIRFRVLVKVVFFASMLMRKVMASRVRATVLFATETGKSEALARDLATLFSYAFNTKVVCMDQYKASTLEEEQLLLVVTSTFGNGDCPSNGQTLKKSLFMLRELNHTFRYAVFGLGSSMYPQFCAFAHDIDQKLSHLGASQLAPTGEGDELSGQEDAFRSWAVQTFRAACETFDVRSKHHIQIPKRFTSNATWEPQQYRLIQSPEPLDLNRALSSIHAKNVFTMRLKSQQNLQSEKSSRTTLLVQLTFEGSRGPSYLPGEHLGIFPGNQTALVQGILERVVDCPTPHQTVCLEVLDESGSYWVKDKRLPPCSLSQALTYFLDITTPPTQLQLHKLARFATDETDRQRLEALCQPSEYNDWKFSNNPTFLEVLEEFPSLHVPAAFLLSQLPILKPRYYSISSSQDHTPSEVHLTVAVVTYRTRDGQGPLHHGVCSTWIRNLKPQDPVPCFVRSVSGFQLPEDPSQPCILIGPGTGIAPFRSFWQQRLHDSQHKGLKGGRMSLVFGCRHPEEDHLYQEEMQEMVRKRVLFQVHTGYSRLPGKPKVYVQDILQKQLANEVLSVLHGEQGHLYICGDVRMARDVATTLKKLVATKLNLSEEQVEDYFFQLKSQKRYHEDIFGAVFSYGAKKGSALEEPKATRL

Aromatase [6] = target: T1, Aromatase; test: Inhibition of aromatase (unknown origin) using dibenzylfluorescein substrate at 50 uM after 24 hrs by fluorescence assay

Nuclear factor NF-kappa-B complex (Homo sapiens), sequence (P19838 whole entry, looked up): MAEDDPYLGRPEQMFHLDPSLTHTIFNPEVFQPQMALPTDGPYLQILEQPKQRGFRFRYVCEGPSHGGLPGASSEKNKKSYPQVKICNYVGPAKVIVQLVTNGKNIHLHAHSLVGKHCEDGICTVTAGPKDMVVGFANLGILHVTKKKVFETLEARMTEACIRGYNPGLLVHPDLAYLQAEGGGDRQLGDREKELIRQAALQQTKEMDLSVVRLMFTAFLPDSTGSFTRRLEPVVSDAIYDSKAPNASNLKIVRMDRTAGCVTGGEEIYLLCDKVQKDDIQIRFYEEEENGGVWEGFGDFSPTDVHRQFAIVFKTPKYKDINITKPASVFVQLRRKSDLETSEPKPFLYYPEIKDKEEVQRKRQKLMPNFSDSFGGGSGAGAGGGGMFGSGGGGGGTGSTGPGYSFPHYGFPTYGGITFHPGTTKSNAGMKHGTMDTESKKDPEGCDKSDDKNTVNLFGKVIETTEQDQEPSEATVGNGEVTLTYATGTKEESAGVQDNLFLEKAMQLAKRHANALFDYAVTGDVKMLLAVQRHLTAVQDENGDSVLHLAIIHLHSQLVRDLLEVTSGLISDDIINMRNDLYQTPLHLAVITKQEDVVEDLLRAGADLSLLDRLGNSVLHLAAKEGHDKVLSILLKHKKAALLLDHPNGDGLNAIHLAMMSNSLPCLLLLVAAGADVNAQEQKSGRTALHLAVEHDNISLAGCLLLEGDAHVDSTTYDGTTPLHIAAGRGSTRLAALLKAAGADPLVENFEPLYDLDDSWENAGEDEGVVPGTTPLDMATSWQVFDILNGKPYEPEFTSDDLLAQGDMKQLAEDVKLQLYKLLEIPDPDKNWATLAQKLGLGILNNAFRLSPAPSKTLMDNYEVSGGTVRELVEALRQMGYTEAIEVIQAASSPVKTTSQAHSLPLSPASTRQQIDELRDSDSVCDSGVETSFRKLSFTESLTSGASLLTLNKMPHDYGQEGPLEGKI
Nuclear factor NF-kappa-B complex (Homo sapiens), sequence (Q00653 whole entry, looked up): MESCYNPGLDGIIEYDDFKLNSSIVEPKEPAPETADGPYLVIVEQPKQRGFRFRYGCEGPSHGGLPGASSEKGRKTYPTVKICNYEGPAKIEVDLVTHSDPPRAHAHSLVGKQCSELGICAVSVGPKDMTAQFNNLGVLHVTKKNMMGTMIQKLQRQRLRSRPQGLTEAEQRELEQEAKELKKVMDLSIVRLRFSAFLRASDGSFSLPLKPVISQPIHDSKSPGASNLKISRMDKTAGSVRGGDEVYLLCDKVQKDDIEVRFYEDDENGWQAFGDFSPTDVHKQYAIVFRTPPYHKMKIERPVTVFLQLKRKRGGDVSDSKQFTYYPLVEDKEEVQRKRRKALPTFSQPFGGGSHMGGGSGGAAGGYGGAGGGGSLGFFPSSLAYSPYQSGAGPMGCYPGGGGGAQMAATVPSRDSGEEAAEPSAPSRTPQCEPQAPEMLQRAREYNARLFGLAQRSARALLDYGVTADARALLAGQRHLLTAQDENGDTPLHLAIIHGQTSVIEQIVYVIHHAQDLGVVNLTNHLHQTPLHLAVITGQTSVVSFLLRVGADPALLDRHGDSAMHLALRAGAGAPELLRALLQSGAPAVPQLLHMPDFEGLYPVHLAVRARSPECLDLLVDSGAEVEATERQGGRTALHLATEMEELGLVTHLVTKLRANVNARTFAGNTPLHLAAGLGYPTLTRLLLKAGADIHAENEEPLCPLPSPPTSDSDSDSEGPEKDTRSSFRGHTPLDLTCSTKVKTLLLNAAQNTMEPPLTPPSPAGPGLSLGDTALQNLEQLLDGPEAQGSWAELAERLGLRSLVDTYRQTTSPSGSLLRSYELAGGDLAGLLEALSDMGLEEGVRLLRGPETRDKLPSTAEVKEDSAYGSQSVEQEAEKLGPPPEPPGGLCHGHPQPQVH
Nuclear factor NF-kappa-B complex (Homo sapiens), sequence (Q04206 whole entry, looked up): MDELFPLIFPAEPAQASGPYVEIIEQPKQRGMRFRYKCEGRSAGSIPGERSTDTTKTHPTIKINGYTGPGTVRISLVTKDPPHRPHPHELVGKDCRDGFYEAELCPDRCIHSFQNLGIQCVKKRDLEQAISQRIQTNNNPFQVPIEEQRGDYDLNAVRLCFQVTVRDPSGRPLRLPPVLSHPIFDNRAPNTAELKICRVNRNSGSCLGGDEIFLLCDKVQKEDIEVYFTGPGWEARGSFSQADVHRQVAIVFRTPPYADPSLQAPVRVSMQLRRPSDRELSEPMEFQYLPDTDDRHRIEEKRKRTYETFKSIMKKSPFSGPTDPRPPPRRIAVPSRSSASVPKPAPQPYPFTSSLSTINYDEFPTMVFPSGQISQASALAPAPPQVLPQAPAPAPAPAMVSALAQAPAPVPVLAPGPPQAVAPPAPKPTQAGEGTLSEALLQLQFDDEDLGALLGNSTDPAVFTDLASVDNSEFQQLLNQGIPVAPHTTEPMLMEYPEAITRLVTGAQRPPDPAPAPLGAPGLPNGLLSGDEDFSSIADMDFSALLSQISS
Beta-secretase 1 (Homo sapiens), sequence (P56817 whole entry): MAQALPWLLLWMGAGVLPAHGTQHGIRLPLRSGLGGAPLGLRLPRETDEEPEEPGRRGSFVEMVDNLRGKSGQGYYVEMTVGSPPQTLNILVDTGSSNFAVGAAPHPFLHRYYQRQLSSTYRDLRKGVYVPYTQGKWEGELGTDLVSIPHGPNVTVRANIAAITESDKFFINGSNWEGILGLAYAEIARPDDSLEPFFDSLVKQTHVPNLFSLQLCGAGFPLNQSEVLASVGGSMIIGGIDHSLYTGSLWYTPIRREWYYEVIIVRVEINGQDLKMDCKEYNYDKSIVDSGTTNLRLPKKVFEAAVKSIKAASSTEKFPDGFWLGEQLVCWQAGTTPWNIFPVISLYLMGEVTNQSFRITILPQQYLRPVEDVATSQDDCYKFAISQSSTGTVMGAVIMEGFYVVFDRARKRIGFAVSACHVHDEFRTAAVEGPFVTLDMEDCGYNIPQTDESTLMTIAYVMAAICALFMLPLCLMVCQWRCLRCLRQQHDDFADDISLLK
NAD(P)H dehydrogenase [quinone] 1 (Mus musculus), sequence (Q64669 whole entry): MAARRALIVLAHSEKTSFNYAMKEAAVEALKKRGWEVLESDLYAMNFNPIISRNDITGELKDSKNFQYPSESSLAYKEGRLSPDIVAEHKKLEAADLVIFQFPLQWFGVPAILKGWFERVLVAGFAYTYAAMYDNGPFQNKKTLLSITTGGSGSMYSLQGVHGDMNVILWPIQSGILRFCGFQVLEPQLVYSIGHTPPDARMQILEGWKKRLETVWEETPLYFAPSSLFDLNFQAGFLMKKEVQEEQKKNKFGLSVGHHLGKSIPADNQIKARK

ED50 [1] [µM] | inhibition [2] | CD [3] [µM] | IC50 (Aromatase [4]) [µM] | inhibition [5] | inhibition at 50 µM (Aromatase [6]) [%] | Structure (SMILES)
> 50 | inactive | 11.2 | 34.4 | inactive |  | CC1=C(O)C(=O)C[C@]2(C)[C@H]3CCc4cocc4[C@]3(CO)CCC12O (some centres not stated)
> 50 | inactive |  |  | inactive | < 50 | CC1=C(O)C(=O)C[C@@]2(C)[C@H]1CC[C@@]1(CO)c3cocc3CC[C@@H]12
> 50 | inactive |  |  | inactive | < 50 | CC1=C(O)C(=O)C[C@@]2(C)[C@H]1CC[C@@]1(CO)c3cnccc3C(=O)C[C@@H]12
> 50 | inactive |  |  | inactive | < 50 | C[C@]12CC(=O)OC[C@@](C)(C(=O)O)[C@@H]1CC[C@@]1(CO)c3cocc3CC[C@@H]12
